Among the data in ChEMBL document CHEMBL2062428, “Cyclooxygenase-1-selective inhibitors based on the (E)-2'-des-methyl-sulindac sulfide scaffold” (J Med Chem, 2012) are inhibition values, retold here.

The source made the active and inactive calls. The calls are words filed in the database; no cut-off is given here.

The target of assay [1] is T1, Prostaglandin G/H synthase 1 (Ovis aries) (UniProt P05979).
T1 sequence (whole entry): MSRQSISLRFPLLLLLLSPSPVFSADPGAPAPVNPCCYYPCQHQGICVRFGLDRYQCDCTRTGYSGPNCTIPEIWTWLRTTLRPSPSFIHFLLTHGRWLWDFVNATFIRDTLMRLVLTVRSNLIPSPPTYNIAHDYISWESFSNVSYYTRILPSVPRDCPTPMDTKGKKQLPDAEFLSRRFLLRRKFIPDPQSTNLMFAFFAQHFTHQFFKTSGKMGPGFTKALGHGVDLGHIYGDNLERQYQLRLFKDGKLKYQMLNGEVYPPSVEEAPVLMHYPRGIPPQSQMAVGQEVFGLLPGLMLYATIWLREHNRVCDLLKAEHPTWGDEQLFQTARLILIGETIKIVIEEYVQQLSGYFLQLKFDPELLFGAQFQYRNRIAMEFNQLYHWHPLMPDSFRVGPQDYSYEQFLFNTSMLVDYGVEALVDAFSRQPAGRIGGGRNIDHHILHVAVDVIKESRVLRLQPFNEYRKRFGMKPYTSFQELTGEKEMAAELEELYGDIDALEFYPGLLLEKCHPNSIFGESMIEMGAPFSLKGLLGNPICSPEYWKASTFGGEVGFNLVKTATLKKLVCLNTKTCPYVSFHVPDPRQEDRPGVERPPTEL
As to the kind of experiment: Inhibition of ovine COX-1 using [14C] arachidonic acid as substrate at 4 uM preincubated for 17 mins before substrate addition measured after 3 mins by thin-layer chromatographic analysis. The procedure, abridged:
(§1)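 Purified ovine COX-1 or murine COX-2 preincubated with a single 4 μM inhibitor concentration for 17 min. […] Reaction quenched; radioactive products extracted and quantified. Mean ± SEM of two experiments.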

The target in assay [2] is T2, Prostaglandin G/H synthase 2 (Mus musculus) (UniProt Q05769).
T2 sequence (whole entry): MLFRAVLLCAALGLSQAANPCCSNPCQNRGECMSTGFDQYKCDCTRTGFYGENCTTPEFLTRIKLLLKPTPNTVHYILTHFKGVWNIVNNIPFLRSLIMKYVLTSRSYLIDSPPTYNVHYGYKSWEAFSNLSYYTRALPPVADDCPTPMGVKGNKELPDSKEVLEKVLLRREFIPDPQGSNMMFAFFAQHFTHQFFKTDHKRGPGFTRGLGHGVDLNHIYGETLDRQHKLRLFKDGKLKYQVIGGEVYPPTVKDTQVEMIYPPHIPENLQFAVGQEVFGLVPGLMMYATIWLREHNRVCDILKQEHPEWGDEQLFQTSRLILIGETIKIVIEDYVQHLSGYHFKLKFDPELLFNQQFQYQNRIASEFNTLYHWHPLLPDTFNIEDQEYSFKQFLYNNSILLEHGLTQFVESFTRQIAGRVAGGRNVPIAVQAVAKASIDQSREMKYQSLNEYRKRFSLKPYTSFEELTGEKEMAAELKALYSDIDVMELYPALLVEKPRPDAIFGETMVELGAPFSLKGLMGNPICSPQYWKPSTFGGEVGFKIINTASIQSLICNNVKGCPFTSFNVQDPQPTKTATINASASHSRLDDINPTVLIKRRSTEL
In words: Inhibition of mouse COX-2 using [14C] arachidonic acid as substrate at 4 uM preincubated for 17 mins before substrate addition measured after 3 mins by thin-layer chromatographic analysis. Put shortly:
as §1

As for `CSc1ccc(/C=C2\C=C(C(C)(C)C(=O)O)c3cc(F)ccc32)cc1`, the inhibition (as a rule, the drop in the measured response relative to a control, in per cent) in assay [1] was determined as 17%; in assay [2], 16%.

Consider `O=C(O)CC1=C/C(=C\c2cnc(-c3ccccc3)nc2)c2ccc(F)cc21`, for which the inhibition in assay [1] worked out at 35%; in assay [2], 8%.

Regarding `CCOC(=O)C(C)(C)C1=C/C(=C\c2cn(C)c3ccccc23)c2ccc(F)cc21`, the inhibition in assay [1] came to 47%; in assay [2], 22%.

Turning to `CCOC(=O)C(C)(C)C1=C/C(=C\c2ccc(-c3ccccc3)cc2)c2ccc(F)cc21`, the inhibition in assay [1] was 26%; in assay [2] it was 2%.

On to `O=C(O)CC1=C/C(=C\c2ccc(-c3ccc(F)cc3)cc2)c2ccc(F)cc21`, for which the figures for the inhibition in assay [1] and in assay [2] were 33% and 16%, respectively.

Regarding `CCOC(=O)C(C)(C)C1=C/C(=C\c2cc(-c3ccc(C)cc3)on2)c2ccc(F)cc21`, the inhibition in assay [1] stood at 37%; in assay [2], 0%.

For the compound `O=C(O)CC1=C/C(=C\c2ccc(-c3ccc(F)nc3)cc2)c2ccc(F)cc21`, the inhibition in assay [1] worked out at 27%; in assay [2], 10%.

On to `O=C(O)CC1=C/C(=C\c2cccc(-c3ccc(F)cc3)n2)c2ccc(F)cc21`, for which the inhibition amounted to 17% in assay [1] and 81% in assay [2].

As to `CCOC(=O)CC1=C/C(=C\c2ccc(C(=O)OCC)cc2)c2ccc(F)cc21`, the inhibition was determined as 39% in assay [1] and 0% in assay [2].

`CSc1ccc(/C=C2\C=C(CC(=O)NS(=O)(=O)c3ccc(Br)cc3)c3cc(F)ccc32)cc1`: the inhibition came out at 40% in assay [1] and 30% in assay [2].

Consider `O=C(O)CC1=C/C(=C\c2ccc3cccnc3c2)c2ccc(F)cc21`, for which the inhibition in assay [1] worked out at 58%; in assay [2], 16%.

On to `CSc1ccc(/C=C2\C=C(CC(=O)NS(C)(=O)=O)c3cc(F)ccc32)cc1`, for which the inhibition came to 21% in assay [1] and 7% in assay [2].

In turn, `CC(C(=O)O)C1=C/C(=C\c2ccc(-c3ccccc3)cc2)c2ccc(F)cc21` (stereo not given) had an inhibition in assay [1] of 30%. Moreover, in assay [2], the inhibition result is “inactive”.

As to `Cc1ccc(/C=C2\C=C(CC(=O)O)c3cc(F)ccc32)cc1`, the inhibition in assay [1] worked out at 52%; in assay [2], 13%.

For the compound `C#CCOc1ccc(/C=C2\C=C(CC(=O)O)c3cc(F)ccc32)cc1OCC`, the inhibition worked out at 68% in assay [1] and 20% in assay [2].

Consider `COc1ccc(S(=O)(=O)NC(=O)CC2=C/C(=C\c3ccc(SC)cc3)c3ccc(F)cc32)cc1`, for which the inhibition was 58% in assay [1] and 8% in assay [2].

With `O=C(O)CC1=C/C(=C\c2cccc3ccccc23)c2ccc(F)cc21`, the inhibition was found to be 53% in assay [1] and 7% in assay [2].

In the case of `O=C(O)CC1=C/C(=C\c2ccc(F)c3ccccc23)c2ccc(F)cc21`, the inhibition in assay [1] is 61%; in assay [2], 22%.

As for `C#Cc1ccc(/C=C2\C=C(CC(=O)O)c3cc(F)ccc32)cc1`, the inhibition in assay [1] was 62%; in assay [2], 17%.

On to `O=C(O)CC1=C/C(=C\c2cccc(-c3cccs3)n2)c2ccc(F)cc21`, for which the inhibition came to 15% in assay [1] and 28% in assay [2].

As to `CSc1ccc(/C=C2\C=C(CC(=O)NS(=O)(=O)c3ccc(Cl)s3)c3cc(F)ccc32)cc1`, the inhibition in assay [1] worked out at 59%; in assay [2], 34%.

Turning to `O=C(O)CC1=C/C(=C\c2ccc3cccnc3n2)c2ccc(F)cc21`, the inhibition in assay [1] was 14%; in assay [2], 42%.

Regarding `CSc1ccc(/C=C2\C=C(CC(=O)NS(=O)(=O)c3ccc(C(C)C)cc3)c3cc(F)ccc32)cc1`, the inhibition amounted to 45% in assay [1] and 2% in assay [2].

For `O=C(O)CC1=C/C(=C\c2ccc(-c3ccccc3)c(F)c2)c2ccc(F)cc21`, the inhibition is 44% in assay [1] and 34% in assay [2].

For the compound `COc1ccc(/C=C2\C=C(CC(=O)O)c3cc(F)ccc32)cc1`, the inhibition in assay [1] was 62%; in assay [2], 22%.

Turning to `O=C(O)CC1=C/C(=C\c2ccc(Br)cc2)c2ccc(F)cc21`, the inhibition in assay [1] came out at 73%; in assay [2], 34%.

Turning to `O=C(O)CC1=C/C(=C\c2cccc3cccnc23)c2ccc(F)cc21`, the inhibition in assay [1] amounted to 51%; in assay [2] it was 0%.

Regarding `CSc1ccc(/C=C2\C=C(CC(=O)OC(C)C)c3cc(F)ccc32)cc1`, the inhibition in assay [1] is 27%; in assay [2] it was 0%.

With `CSc1ccc(/C=C2\C=C(CC(=O)NS(=O)(=O)c3ccc(C(F)(F)F)cc3)c3cc(F)ccc32)cc1`, the figures for the inhibition in assay [1] and in assay [2] were 48% and 19%, respectively.

As to `CCOC(=O)C(C)(C)C1=C/C(=C\c2cccc(-c3ccccc3)c2)c2ccc(F)cc21`, the inhibition stood at 24% in assay [1] and 4% in assay [2].

For the compound `CSc1ccc(-c2ccc(/C=C3\C=C(CC(=O)O)c4cc(F)ccc43)cc2)cc1`, the inhibition in assay [1] turned out to be 68%; in assay [2] it was 18%.

On to `CCOC(=O)C(C)C1=C/C(=C\c2ccc(-c3ccccc3)cc2)c2ccc(F)cc21` (stereo not given), for which the inhibition in assay [1] was 30%; in assay [2] it was 0%.

For `O=C(O)CC1=C/C(=C\c2ccc(-c3ccccc3)nc2)c2ccc(F)cc21`, the inhibition in assay [1] worked out at 55%; in assay [2], 5%.

As to `O=C(O)CC1=C/C(=C\c2ccc(C(=O)O)cc2)c2ccc(F)cc21`, the inhibition is 43% in assay [1] and 0% in assay [2].

On to `O=C(O)CC1=C/C(=C\c2ccc3nccnc3c2)c2ccc(F)cc21`, for which the inhibition in assay [1] is 31%; in assay [2], 29%.

As to `C[S+]([O-])c1ccc(/C=C2\C=C(CC(=O)O)c3cc(F)ccc32)cc1` (stereo not given), the inhibition amounted to 27% in assay [1] and 8.5% in assay [2].

In the case of `CCOC(=O)CC1=C/C(=C\c2ccc(SC)cc2)c2ccc(F)cc21`, the inhibition turned out to be 20% in assay [1] and 0% in assay [2].

With `CCOC(=O)C(C)(C)C1=C/C(=C\c2cccc(-c3ccc(F)cc3)n2)c2ccc(F)cc21`, the inhibition came to 24% in assay [1] and 21% in assay [2].

As for `CCOC(=O)C(C)(C)C1=C/C(=C\c2ccc(SC)cc2)c2ccc(F)cc21`, the inhibition in assay [1] is 43%; in assay [2] it was 0%.

In the case of `O=C(O)CC1=C/C(=C\c2ccc3c(c2)Cc2ccccc2-3)c2ccc(F)cc21`, the inhibition was 70% in assay [1] and 26% in assay [2].

Take `O=C(O)CC1=C/C(=C\c2cnc(C3CCCCC3)nc2)c2ccc(F)cc21`: the inhibition in assay [1] was determined as 45%; in assay [2] it was 25%.

Turning to `O=C(O)CC1=C/C(=C\c2cccc(-c3ccc4c(c3)OCO4)n2)c2ccc(F)cc21`, the inhibition was determined as 59% in assay [1] and 43% in assay [2].

In the case of `CSc1ccc(/C=C2\C=C(CC(=O)NS(=O)(=O)c3ccc(OC(F)(F)F)cc3)c3cc(F)ccc32)cc1`, the inhibition amounted to 47% in assay [1] and 32% in assay [2].

With `O=C(O)CC1=C/C(=C\c2ccc(SC(F)(F)F)cc2)c2ccc(F)cc21`, the figures for the inhibition in assay [1] and in assay [2] were 77% and 35%, respectively.

On to `CSc1ccc(/C=C2\C=C(CC(=O)NS(=O)(=O)c3ccc4ccccc4c3)c3cc(F)ccc32)cc1`, for which the inhibition turned out to be 74% in assay [1] and 26% in assay [2].

Take `CSc1ccc(/C=C2\C=C(CC(=O)NS(=O)(=O)c3ccc(C)cc3)c3cc(F)ccc32)cc1`: the inhibition in assay [1] came out at 55%; in assay [2], 20%.

As for `CCOC(=O)C(C)(C)C1=C/C(=C\c2ccc(-c3ccc(F)cc3)cc2)c2ccc(F)cc21`, the inhibition in assay [1] amounted to 10%; in assay [2], 0%.

With `O=C(O)CC1=C/C(=C\c2ccc(S(=O)(=O)C(F)(F)F)cc2)c2ccc(F)cc21`, the results for the inhibition in assay [1] and in assay [2] were 34% and 16%, respectively.

In the case of `CSc1ccc(/C=C2\C=C(CC(=O)NS(=O)(=O)c3ccc(F)cc3)c3cc(F)ccc32)cc1`, the inhibition in assay [1] was found to be 44%; in assay [2], 20%.

On to `CC(C)(C)Oc1ccc(/C=C2\C=C(CC(=O)O)c3cc(F)ccc32)cc1`, for which the inhibition in assay [1] was 17%; in assay [2] it was 5%.
